From ChEMBL document CHEMBL1139360, “Mechanism of p300 specific histone acetyltransferase inhibition by small molecules” (J Med Chem, 2009)

Tests used:
[1] = target: Histone acetyltransferase KAT2B (Homo sapiens) (UniProt Q92831); assay: Inhibition of HAT PCAF relative to control; parameters: scale not given: the % may be the effect or the level left
Method in brief: (§1)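 Filter-binding HAT assay with PCAF, purified HeLa core histones and ³H-acetyl-CoA, run at increasing inhibitor concentrations. Activity compared with a DMSO solvent control.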

[2] = target: T1, Histone acetyltransferase p300 (Homo sapiens, UniProt Q09472); assay: Binding affinity to HAT p300 catalytic domain by isothermal titration calorimetry
T1 sequence (Q09472 whole entry, the tested form may be a part): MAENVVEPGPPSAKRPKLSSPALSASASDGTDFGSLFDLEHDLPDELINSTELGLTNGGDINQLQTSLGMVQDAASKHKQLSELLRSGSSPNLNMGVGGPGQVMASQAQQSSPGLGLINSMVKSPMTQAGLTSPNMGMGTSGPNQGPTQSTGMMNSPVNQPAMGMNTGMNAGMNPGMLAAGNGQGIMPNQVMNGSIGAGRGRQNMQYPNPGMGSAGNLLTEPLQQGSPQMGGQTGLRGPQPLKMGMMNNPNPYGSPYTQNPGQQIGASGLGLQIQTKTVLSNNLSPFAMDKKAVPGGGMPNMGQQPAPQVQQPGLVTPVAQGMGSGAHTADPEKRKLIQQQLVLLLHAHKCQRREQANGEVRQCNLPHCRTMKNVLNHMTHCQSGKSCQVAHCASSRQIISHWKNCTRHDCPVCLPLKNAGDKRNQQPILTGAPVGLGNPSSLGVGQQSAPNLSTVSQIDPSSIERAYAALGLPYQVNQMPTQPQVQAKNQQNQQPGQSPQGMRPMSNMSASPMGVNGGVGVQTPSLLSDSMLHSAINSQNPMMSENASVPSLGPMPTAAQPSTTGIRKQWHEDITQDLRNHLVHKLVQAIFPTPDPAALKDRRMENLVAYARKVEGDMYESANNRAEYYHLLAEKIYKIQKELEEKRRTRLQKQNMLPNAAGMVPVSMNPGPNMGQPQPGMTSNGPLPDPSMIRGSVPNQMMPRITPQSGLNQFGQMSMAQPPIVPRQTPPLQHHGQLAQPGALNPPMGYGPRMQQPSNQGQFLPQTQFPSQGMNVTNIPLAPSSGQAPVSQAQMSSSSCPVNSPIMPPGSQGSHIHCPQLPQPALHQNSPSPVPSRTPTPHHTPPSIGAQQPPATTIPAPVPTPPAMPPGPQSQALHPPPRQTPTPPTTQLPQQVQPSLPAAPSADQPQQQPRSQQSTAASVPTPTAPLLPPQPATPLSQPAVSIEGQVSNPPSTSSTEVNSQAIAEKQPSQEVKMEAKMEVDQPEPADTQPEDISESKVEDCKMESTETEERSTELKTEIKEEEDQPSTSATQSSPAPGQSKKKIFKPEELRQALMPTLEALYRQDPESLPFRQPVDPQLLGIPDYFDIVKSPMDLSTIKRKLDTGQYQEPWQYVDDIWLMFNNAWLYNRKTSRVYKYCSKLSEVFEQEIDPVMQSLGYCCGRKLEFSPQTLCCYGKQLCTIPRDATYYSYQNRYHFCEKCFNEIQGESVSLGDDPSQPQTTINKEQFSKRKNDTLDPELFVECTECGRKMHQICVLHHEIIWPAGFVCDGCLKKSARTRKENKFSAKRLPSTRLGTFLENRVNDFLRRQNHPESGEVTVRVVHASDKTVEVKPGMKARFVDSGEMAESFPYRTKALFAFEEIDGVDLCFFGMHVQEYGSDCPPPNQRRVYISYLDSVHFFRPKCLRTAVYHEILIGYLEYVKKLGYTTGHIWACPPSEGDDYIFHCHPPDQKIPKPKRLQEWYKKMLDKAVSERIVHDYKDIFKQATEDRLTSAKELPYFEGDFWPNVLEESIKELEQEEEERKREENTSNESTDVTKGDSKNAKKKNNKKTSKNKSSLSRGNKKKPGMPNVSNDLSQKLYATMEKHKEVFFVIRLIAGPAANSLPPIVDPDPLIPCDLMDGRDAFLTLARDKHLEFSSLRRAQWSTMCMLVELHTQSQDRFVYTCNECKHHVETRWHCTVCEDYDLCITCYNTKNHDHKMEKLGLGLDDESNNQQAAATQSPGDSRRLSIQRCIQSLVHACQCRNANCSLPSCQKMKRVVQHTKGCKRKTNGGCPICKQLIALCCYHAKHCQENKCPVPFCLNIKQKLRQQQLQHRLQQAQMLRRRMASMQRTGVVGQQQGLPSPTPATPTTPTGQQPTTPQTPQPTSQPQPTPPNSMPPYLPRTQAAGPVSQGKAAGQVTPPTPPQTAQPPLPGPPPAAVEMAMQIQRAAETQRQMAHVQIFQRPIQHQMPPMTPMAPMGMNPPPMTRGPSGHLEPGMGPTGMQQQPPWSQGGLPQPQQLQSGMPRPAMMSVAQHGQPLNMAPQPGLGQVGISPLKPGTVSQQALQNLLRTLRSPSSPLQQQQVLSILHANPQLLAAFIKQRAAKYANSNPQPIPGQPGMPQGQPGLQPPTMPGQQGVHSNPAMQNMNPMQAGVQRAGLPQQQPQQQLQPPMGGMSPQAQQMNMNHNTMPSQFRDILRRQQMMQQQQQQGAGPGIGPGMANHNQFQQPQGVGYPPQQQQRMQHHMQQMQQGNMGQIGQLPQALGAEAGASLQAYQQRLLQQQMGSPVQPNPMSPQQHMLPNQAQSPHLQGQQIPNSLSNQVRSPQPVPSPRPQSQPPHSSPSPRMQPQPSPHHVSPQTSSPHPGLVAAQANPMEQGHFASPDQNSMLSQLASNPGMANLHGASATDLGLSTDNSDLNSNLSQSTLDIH
Method in brief: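 ITC at 20 °C. Ligand at 30–35 μM injected into 3 μM p300 HAT domain in 20 mM Tris-HCl pH 7.5, 0.2 mM EDTA, 100 mM KCl. 35 injections, 2 min apart; the first 1 μL injection was discarded. Ligand-into-buffer and buffer-into-buffer blanks were subtracted, and data fitted to a one-set-of-sites model.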

[3] = target: T1, Histone acetyltransferase p300; assay: Inhibition of HAT p300 catalytic domain assessed as drug-induced alteration of protein tertiary structure at 2.5 uM by Stern-Volmer plot; parameters: scale not given: the % may be the effect or the level left
Method in brief: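 p300 HAT domain (1.2 μM) preincubated 2 min at room temperature with 2.5 μM inhibitor in 20 mM Tris-HCl pH 7.5, 0.2 mM EDTA, 100 mM KCl. Acrylamide added stepwise; fluorescence read at 340 nm (excitation 295 nm) at 20 °C. Ksv taken from a Stern–Volmer plot and tryptophan accessibility from a modified Stern–Volmer plot.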

[4] = target: T1, Histone acetyltransferase p300; assay: Binding affinity to HAT p300 catalytic domain by fluorometric titration
Method in brief: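 p300 HAT domain (aa 1284–1673, 6His, from E. coli BL21(DE3) co-expressing SirT2), 1.2 μM, titrated with ligand in 20 mM Tris-HCl pH 7.5, 0.2 mM EDTA, 100 mM KCl. Tryptophan emission read at 340 nm (excitation 295 nm). Kd obtained by nonlinear least-squares fit; ΔFmax taken from a double-reciprocal plot.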

[5] = target: T1, Histone acetyltransferase p300; assay: Inhibition of HAT p300 catalytic domain activity expressed in Escherichia coli BL21 (DE3) co-transformed with human SirT2 by fluorography/autoradiography assay
[6] = target: T1, Histone acetyltransferase p300; assay: Inhibition of HAT p300 catalytic domain
[7] = target: Histone acetyltransferase KAT2B (Homo sapiens) (UniProt Q92831); assay: Inhibition of HAT PCAF up to 10 uM after 2 mins in absence of acetyl-CoA; parameters: scale not given: the % may be the effect or the level left
Method in brief: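 PCAF preincubated with inhibitor at 10 μM without acetyl-CoA over a time course, then assayed for HAT activity on purified HeLa core histones in triplicate. Activity compared with a DMSO control.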

[8] = target: Histone acetyltransferase KAT2B (Homo sapiens) (UniProt Q92831); assay: Inhibition of HAT PCAF up to 40 uM relative to control; parameters: scale not given: the % may be the effect or the level left; method in brief: as §1

Histone acetyltransferase KAT2B (Homo sapiens), sequence (Q92831 whole entry, looked up): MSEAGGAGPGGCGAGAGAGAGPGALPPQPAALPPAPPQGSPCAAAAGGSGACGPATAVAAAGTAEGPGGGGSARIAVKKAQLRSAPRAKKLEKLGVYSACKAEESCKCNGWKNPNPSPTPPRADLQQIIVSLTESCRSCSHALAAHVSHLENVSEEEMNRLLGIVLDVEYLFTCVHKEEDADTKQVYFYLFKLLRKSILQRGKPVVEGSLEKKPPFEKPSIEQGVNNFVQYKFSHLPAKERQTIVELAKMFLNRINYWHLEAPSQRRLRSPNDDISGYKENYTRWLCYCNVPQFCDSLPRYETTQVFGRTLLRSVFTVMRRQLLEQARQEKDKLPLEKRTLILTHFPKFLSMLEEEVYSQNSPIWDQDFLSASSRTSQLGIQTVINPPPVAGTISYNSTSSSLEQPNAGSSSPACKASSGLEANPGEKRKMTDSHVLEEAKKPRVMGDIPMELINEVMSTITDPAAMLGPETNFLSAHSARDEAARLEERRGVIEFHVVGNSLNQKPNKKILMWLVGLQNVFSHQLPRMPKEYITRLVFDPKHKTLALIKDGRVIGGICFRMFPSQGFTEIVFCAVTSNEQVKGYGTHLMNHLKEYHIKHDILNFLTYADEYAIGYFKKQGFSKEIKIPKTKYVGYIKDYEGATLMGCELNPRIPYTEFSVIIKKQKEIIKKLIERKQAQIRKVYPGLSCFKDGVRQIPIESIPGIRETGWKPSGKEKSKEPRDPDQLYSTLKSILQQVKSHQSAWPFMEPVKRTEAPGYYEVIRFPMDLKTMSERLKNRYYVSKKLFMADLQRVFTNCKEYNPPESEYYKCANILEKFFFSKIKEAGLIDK

CC(C)=CC[C@H]1C[C@@]23C[C@@H](CC=C(C)C)C(C)(C)[C@@](CC=C(C)C)(C(=O)C(C(=O)c4ccc(O)c(O)c4)=C2OC1(C)C)C3=O [CAMBOGIN] was tested, and the Activity [1] was 50%, the Kd [2] was 5.9 µM and the Activity [3] was 75%. The Kd [4] was 1.1 µM, the Activity [5] was “Dose-dependent effect” and the Ki [6] was 3.9 µM.

C=C(C)[C@@H](CC=C(C)C)C[C@@]12C[C@@H](CC=C(C)C)C(C)(C)[C@@](CC=C(C)C)(C(=O)C(C(=O)c3ccc(O)c(O)c3)=C1O)C2=O [GARCINOL] showed an Activity [7] of 80%, an Activity [8] of 90% and a Kd [2] of 6.6 µM. For the same compound, the Activity [3] was 78%, the Kd [4] was 1.8 µM and the Activity [5] was “Dose-dependent effect”. It also gave a Ki [6] of 4.9 µM.
